{
  "source": "ChEMBL document CHEMBL6087468",
  "about": "“TKK130 is a 3-Hydroxy-Propanamidine (HPA) with Potent Antimalarial In Vivo Activity and a High Barrier to Resistance” (J Med Chem, 2025)",
  "experiment": "Plasma protein binding in plasma (unknown origin) at 25 ng/ml measured after 24 hrs by standard equilibrium dialysis assay",
  "assay_type": "ADME, cell-free",
  "conditions": "read-out: PPB (converted)",
  "outline": "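Standard equilibrium dialysis (6 kDa regenerated cellulose membrane): donor plasma spiked at 25 ng/mL, acceptor 0.9% saline, 24 h at 37 °C. Acetonitrile precipitation of plasma, methanol added to acceptor; LC–MS/MS with calibration curves in each medium; fraction bound corrected for volume shift; triplicate; itraconazole reference.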",
  "data": [
    {"smiles": "Cl.N=C(CC(O)c1cc2c(F)cc(F)cc2c2cc(C(F)(F)F)ccc12)Nc1ccc(F)cc1", "note": "(stereo unspecified)", "values": [
      {"measurement": "fraction unbound at 24 h, 25 ng/ml", "result": "< 0.002"}
    ]}
  ]
}
